Each block holds one molecule with its values, some of them ahead of it. Peptide text beside a SMILES is read from it.
How the values were obtained:
human red blood cells [1] = details: ref Edwards et al., 2016; cited from earlier work
Solubility in water = format: physicochemical; details: lyophilized peptides resuspended in water at 10 mg/mL
[2] = MBC of β-AMPs with and without 40% human serum; format: cell-based; details: MH vs MH with 40% human serum; strain not given
In short: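 Broth microdilution is run in MH with or without human serum, which is added to the cell suspension at twice the final level. Test compound is taken from 256 µg/mL through 2-fold serial dilutions in triplicate, with 5 × 10^5 cells/mL final, for 18–24 h at 37°C. 5 µL per well is plated on LB agar for 18 h at 37°C. MBC is the lowest concentration with zero growth, median of triplicates.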

human red blood cells [3] = test: Hemolysis; format: cell-based; details: 2-fold serial dilutions, compared with 1% Triton X-100 (100%); n = 3
A. baumannii AB5075 = test: Isolation of resistant mutants by subinhibitory serial passage; format: cell-based, Acinetobacter baumannii; details: subinhibitory serial passage in liquid media over two weeks
[4] = test system: A. baumannii AB5075 knockout or overexpression strains; test: MIC against knockout or overexpression strains of upregulated genes; format: cell-based, Acinetobacter baumannii; details: all the upregulated genes tested (Table S1: fold change MIC 1 for each)
In short: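 Genes for overexpression are cloned via EcoRI/SalI into pMMBEH67 TetR, electroporated into AB5075 and selected on LB with 10 µg/mL tetracycline. […] The MIC is the lowest concentration with no visible growth, by eye, median of triplicates.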

[5] = test system: E. coli KS272, HM130 and HM130 with trypsin protease; test: MBC with and without protease activity; format: cell-based, Escherichia coli; details: KS272, HM130, HM130 with 160 ng/mL trypsin protease, MH media
In short: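 E. coli KS272 (parent) and HM130 (cell envelope proteases deleted) are grown overnight at 37°C. Trypsin, where used, is added to the diluted cells at twice the final concentration. Test compound is taken from 256 µg/mL through 2-fold serial dilutions in triplicate, 5 × 10^5 cells/mL final, for 18–24 h at 37°C.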

Molecule: GSKKPVPIIYCNRRTGKCQRM (disulfide) [Thanatin]
Hemolysis previously reported (human red blood cells [1]): very low hemolysis

Solubility in water (Solubility in water): insoluble in water
Molecule: RKCVILCAR-NRRA-CVILCR [SBH-19]

Molecule: RGGRLCYCRRRFCVCVGR--- (bicyclic or more) [protegrin-1, reference compound]
Loss of activity (MBC) when 40% human serum was added [2]: no change

Molecule: CC[C@H](C)[C@H](NC(=O)[C@H](CCCCN)NC(=O)[C@@H](NC(=O)[C@H](CC(N)=O)NC(=O)[C@H](C)NC(=O)[C@H](CCCNC(=N)N)NC(=O)[C@H](CCCNC(=N)N)NC(=O)[C@H](CC(N)=O)NC(=O)[C@H](CCCNC(=N)N)NC(=O)[C@H](CCCNC(=N)N)NC(=O)[C@H](C)NC(=O)[C@@H](NC(=O)[C@H](CO)NC(=O)[C@@H](NC(=O)[C@@H](NC(=O)[C@H](CS)NC(=O)[C@H](CCCCN)NC(=O)[C@@H](N)CCCNC(=N)N)C(C)C)[C@@H](C)CC)C(C)C)[C@@H](C)CC)C(=O)N[C@@H](CC(C)C)C(=O)N[C@@H](CS)C(=O)N[C@@H](CC(N)=O)C(N)=O [Symbah-1] (H-RKCVISVARRNRRANIKILCN-NH2; N-terminus assumed)
Percent hemolysis of serial dilutions (human red blood cells [3]): very low hemolysis relative to protegrin-1 and tachyplesin-1
Loss of activity (MBC) when 40% human serum was added [2]: 8 fold
Isolation of resistant mutants (A. baumannii AB5075): no isolates with improved resistance
Effect of gene knockout or overexpression on MIC [4]: no clear effect on MIC
Change of MBC under each of the conditions tested [5]: ≤ 2 fold

From PMC8719016 (iScience, 2021)
